Results published in ChEMBL document CHEMBL1157970, “Quercetin as the active principle of Hypericum hircinum exerts a selective inhibitory activity against MAO-A: extraction, biological analysis, and computational study” (J Nat Prod, 2006).
Active and inactive are the calls of the source. The rule behind the calls is not given here.

Experiments:
Mus musculus [1] = assay: Effect on duration of immobility in CD1 mouse at 1 mg/kg, ip by forced swimming test relative to carboxy methyl cellulose; assay type: functional, organism-based; parameters: dose 1 mg/kg
Outline: (§1)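 Male CD1 mice, 25-28 g, n = 10 per group. Two-day protocol: 15-min pretest swim in a cylinder of 25 °C water. After 24 h, a 10-min videotaped test session 60 min after ip injection of drug suspended in 0.5% CMC, given at 0.01 mL/g. Immobility time is compared with naïve and CMC groups by two-way ANOVA and Duncan test, p < 0.05.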

Mus musculus [2] = assay: Increase in duration of immobility in CD1 mouse at 1 mg/kg, ip by forced swimming test relative to carboxy methyl cellulose; assay type: functional, organism-based; parameters: dose 1 mg/kg; outline: as §1
[3] = target: T1, Amine oxidase [flavin-containing] A (Bos taurus, UniProt P21398); assay: Inhibition of bovine MAO-A by fluorimetric method
T1 sequence (P21398 whole entry): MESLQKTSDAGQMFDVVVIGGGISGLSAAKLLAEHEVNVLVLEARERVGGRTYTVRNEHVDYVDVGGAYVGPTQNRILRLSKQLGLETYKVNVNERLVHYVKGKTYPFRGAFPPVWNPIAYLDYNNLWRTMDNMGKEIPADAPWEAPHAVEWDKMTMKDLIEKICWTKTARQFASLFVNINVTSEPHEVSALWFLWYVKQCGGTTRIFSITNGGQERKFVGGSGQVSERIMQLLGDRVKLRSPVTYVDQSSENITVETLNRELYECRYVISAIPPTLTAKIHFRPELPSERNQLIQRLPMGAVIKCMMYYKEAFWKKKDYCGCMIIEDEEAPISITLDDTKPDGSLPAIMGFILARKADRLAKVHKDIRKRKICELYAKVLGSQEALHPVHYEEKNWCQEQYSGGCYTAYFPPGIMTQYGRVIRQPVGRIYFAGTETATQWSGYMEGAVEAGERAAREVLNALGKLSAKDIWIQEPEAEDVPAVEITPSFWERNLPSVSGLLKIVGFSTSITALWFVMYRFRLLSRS
Outline: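 Beef brain mitochondria (6 mg/mL) in K3PO4 buffer pH 7.4 with kynuramine substrate (four concentrations, 5 μM to 0.1 mM). Preincubated 30 min at 38 °C with 0.5 μM L-deprenyl to isolate MAO-A. Drug in DMSO; incubated 30 min at 38 °C, stopped with HClO4, supernatant into NaOH, read fluorimetrically. Means of three or more experiments run in duplicate.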

Mus musculus [4] = assay: Induction of behavioral effects in CD1 mouse at 1 mg/kg, ip by forced swimming test relative to carboxy methyl cellulose; assay type: functional, organism-based; parameters: dose 1 mg/kg; outline: as §1
Mus musculus [5] = assay: Increase in duration of immobility in CD1 mouse at 10 mg/kg, ip by forced swimming test relative to carboxy methyl cellulose; assay type: functional, organism-based; parameters: dose 10 mg/kg; outline: as §1
Mus musculus [6] = assay: Effect on duration of immobility in CD1 mouse at 1 mg/kg, ip by forced swimming test relative to control; assay type: functional, organism-based; parameters: dose 1 mg/kg; outline: as §1
Mus musculus [7] = assay: Induction of behavioral effects in CD1 mouse at 1 mg/kg, ip by forced swimming test relative to control; assay type: functional, organism-based; parameters: dose 1 mg/kg; outline: as §1
Mus musculus [8] = assay: Increase in duration of immobility in CD1 mouse at 10 mg/kg, ip by forced swimming test relative to control; assay type: functional, organism-based; parameters: dose 10 mg/kg; outline: as §1
Mus musculus [9] = assay: Induction of behavioral effects in CD1 mouse at 10 mg/kg, ip by forced swimming test relative to carboxy methyl cellulose; assay type: functional, organism-based; parameters: dose 10 mg/kg; outline: as §1
Mus musculus [10] = assay: Effect on duration of immobility in CD1 mouse at 10 mg/kg, ip by forced swimming test relative to control; assay type: functional, organism-based; parameters: dose 10 mg/kg; outline: as §1
[11] = target: T2, Amine oxidase [flavin-containing] B (Bos taurus, UniProt P56560); assay: Inhibition of bovine MAO-B by fluorimetric method
T2 sequence (P56560 whole entry): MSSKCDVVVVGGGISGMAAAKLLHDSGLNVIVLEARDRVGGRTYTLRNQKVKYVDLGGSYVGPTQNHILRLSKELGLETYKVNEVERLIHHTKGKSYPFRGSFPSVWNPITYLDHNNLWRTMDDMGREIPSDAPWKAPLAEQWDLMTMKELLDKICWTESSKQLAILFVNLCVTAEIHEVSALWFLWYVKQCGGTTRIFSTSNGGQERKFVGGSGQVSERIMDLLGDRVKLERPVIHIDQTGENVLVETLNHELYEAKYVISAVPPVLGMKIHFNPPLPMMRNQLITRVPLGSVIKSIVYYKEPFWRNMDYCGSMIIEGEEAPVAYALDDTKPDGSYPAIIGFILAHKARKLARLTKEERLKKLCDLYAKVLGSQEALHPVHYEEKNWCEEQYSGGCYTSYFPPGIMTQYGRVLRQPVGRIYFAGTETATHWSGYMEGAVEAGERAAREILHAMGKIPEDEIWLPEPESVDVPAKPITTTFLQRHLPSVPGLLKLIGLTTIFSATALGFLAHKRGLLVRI
Outline: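 Bovine brain mitochondria (6 mg/mL) in 0.25 M potassium phosphate buffer pH 7.4; preincubated 30 min at 38 °C with 0.05 μM clorgyline to isolate MAO-B. Kynuramine substrate at four levels, 5 μM to 0.1 mM; inhibitor added from DMSO; 30 min at 38 °C, stopped with HClO4, centrifuged, supernatant into 0.1 N NaOH, fluorimetric read-out. Means of ≥3 experiments in duplicate.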

Mus musculus [12] = assay: Effect on duration of immobility in CD1 mouse at 10 mg/kg, ip by forced swimming test relative to carboxy methyl cellulose; assay type: functional, organism-based; parameters: dose 10 mg/kg; outline: as §1
Mus musculus [13] = assay: Increase in duration of immobility in CD1 mouse at 1 mg/kg, ip by forced swimming test relative to control; assay type: functional, organism-based; parameters: dose 1 mg/kg; outline: as §1
Mus musculus [14] = assay: Induction of behavioral effects in CD1 mouse at 10 mg/kg, ip by forced swimming test relative to control; assay type: functional, organism-based; parameters: dose 10 mg/kg; outline: as §1

SMILES: O=c1c(O)c(-c2ccc(O)c(O)c2)oc2cc(O)cc(O)c12 [QUERCETIN]
- Activity (Mus musculus [1]): inactive
- Activity (Mus musculus [2]): Active
- IC50 [3]: 0.01 µM
- Activity (Mus musculus [4]): inactive
- Activity (Mus musculus [5]): Active
- Activity (Mus musculus [6]): inactive
- Activity (Mus musculus [7]): inactive
- Activity (Mus musculus [8]): Active
- Activity (Mus musculus [9]): inactive
- Activity (Mus musculus [10]): inactive
- IC50 [11]: 20 µM
- Activity (Mus musculus [12]): inactive
- Activity (Mus musculus [13]): Active
- Activity (Mus musculus [14]): inactive
